Test results taken from ChEMBL document CHEMBL2176909, “Kaurenoic acid from Sphagneticola trilobata Inhibits Inflammatory Pain: effect on cytokine production and activation of the NO-cyclic GMP-protein kinase G-ATP-sensitive potassium channel signaling pathway” (J Nat Prod, 2012).
The source made the active and inactive calls.

Key:
Mus musculus [1] = assay: Antiinflammatory activity in complete Freund's adjuvant-induced Swiss mouse pain model assessed as inhibition of paw flinching at 10 mg/kg, po administered 30 mins prior to challenge; type: functional, organism-based; set-up: dose 10 mg/kg
Summary of the method: (§1)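 10 mg/kg po (or vehicle) given 30 min before intraplantar CFA (10 μL/paw) in Swiss mice. Paw flinches and licking time counted over 30 min as cumulative totals. n = 6.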

Mus musculus [2] = assay: Antihyperalgesic activity in carrageenan-induced mechanical hyperalgesia Swiss mouse model assessed as paw withdrawal latency at 10 mg/kg, po administered 30 mins prior to challenge measured after 1 to 5 hrs post challenge by electronic pressure-meter test in presence of soluble […] inhibitor ODQ; type: functional, organism-based; set-up: dose 10 mg/kg
Summary of the method: (§2)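 Pretreatment ip: ODQ 0.3 mg/kg in 2% DMSO/saline at 30 min, KT5823 0.5 μg/mouse in 2% DMSO/saline at 5 min, or glybenclamide 0.3 mg/kg in 5% Tween 80/saline at 45 min. Each is followed by 10 mg/kg po, then intraplantar carrageenin (100 μg/paw) 30 min later. Pressure-meter Δ threshold (g) at 1, 3 and 5 h. n = 5.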

Mus musculus [3] = assay: Antinociceptive activity against formalin-induced pain in Swiss mouse assessed as inhibition of paw licking at 10 mg/kg, po administered 30 mins prior to formalin challenge; type: functional, organism-based; set-up: dose 10 mg/kg
Summary of the method: (§3)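 Swiss mice dosed 10 mg/kg po 30 min before intraplantar formalin (25 μL of 1.5% in saline). Flinches and licking time counted over 0–30 min in 5-min bins and reported as 0–15 and 15–30 min phases. n = 6.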

Mus musculus [4] = assay: Antihyperalgesic activity in carrageenan-induced mechanical hyperalgesia Swiss mouse model assessed as paw withdrawal latency at 10 mg/kg, po administered 30 mins prior to challenge measured after 1 to 5 hrs post challenge by electronic pressure-meter test in presence of 10 mg/kg L-NAME; type: functional, organism-based
Summary of the method: (§4)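 Swiss mice given L-NAME (10–90 mg/kg ip) 60 min before 10 mg/kg po. Intraplantar carrageenin (100 μg/paw) 30 min later. Mechanical threshold by electronic pressure-meter at 5 h, reported as Δ withdrawal threshold (g). n = 5.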

Mus musculus [5] = assay: Antihyperalgesic activity against thermal hyperalgesia in Swiss mouse assessed as increase in thermal nociceptive threshold at 10 mg/kg, po after 1.5 to 5.5 hrs by hot plate test; type: functional, organism-based; set-up: dose 10 mg/kg
Summary of the method: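 Male Swiss mice (25–30 g), 10 mg/kg po. Hot plate at 55 °C inside a glass cylinder. Two baseline latencies taken ≥10 min apart, then latency read at 1.5, 3.5 and 5.5 h after dosing. Endpoint is jumping or paw licking, with a 30 s cutoff.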

Mus musculus [6] = assay: Antihyperalgesic activity in complete Freund's adjuvant-induced Swiss mouse pain model assessed as paw withdrawal latency at 10 mg/kg, po starting 1 hr post challenge for 7 days measured after 2 to 7 days by electronic pressure-meter test; type: functional, organism-based; set-up: dose 10 mg/kg
Summary of the method: (§5)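 Male Swiss mice injected intraplantar with CFA (10 μL/paw). Dosing is daily from 1 h after CFA for 7 days, either 10 mg/kg po or indomethacin 5 mg/kg ip. Electronic pressure-meter Δ withdrawal threshold (g) measured every 24 h. n = 6.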

Mus musculus [7] = assay: Antihyperalgesic activity in carrageenan-induced mechanical hyperalgesia Swiss mouse model assessed as paw withdrawal latency at 1 mg/kg, po administered 30 mins prior to challenge by electronic pressure-meter test; type: functional, organism-based; set-up: dose 1 mg/kg
Summary of the method: (§6)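 Male Swiss mice dosed po (1–10 mg/kg, 2% DMSO in saline) 30 min before intraplantar carrageenin (100 μg/paw). Control indomethacin 5 mg/kg ip given 40 min before. Electronic pressure-meter readings at 1, 3 and 5 h, mean of three. Δ withdrawal threshold (g) is the post-stimulus reading minus zero-time. n = 5.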

Mus musculus [8] = assay: Antihyperalgesic activity in PGE2-induced mechanical hyperalgesia Swiss mouse model assessed as paw withdrawal latency at 10 mg/kg, po administered 30 mins prior to challenge measured at 3 hrs post compound treatment by electronic pressure-meter test; type: functional, organism-based; set-up: dose 10 mg/kg
Summary of the method: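 Male Swiss mice given 10 mg/kg po (vehicle 2% DMSO in saline) 30 min before intraplantar PGE2 (100 ng/paw). Electronic pressure-meter test 3 h after stimulus, each value the mean of three readings. Result is Δ withdrawal threshold (g), zero-time mean subtracted. n = 5.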

Mus musculus [9] = assay: Antihyperalgesic activity in carrageenan-induced mechanical hyperalgesia Swiss mouse model assessed as paw withdrawal latency at 10 mg/kg, po administered 30 mins prior to challenge measured after 1 to 5 hrs post challenge by electronic pressure-meter test in presence of 30 mg/kg L-NAME; type: functional, organism-based; summary of the method: as §4
Mus musculus [10] = assay: Antihyperalgesic activity in carrageenan-induced mechanical hyperalgesia Swiss mouse model assessed as paw withdrawal latency at 10 mg/kg, po administered 30 mins prior to challenge measured after 1 to 5 hrs post challenge by electronic pressure-meter test in presence of 90 mg/kg L-NAME; type: functional, organism-based; summary of the method: as §4
Mus musculus [11] = assay: Hepatotoxicity in Swiss mouse assessed as change in plasma ALT level at 10 mg/kg, po for 7 days measured over 7 days relative to vehicle-treated control; type: toxicity, organism-based; set-up: dose 10 mg/kg, route oral; conditions: in vivo, 168 h
Summary of the method: (§7)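 Mice dosed po daily for 7 days: vehicle (2% DMSO/saline or Tris/HCl pH 8.0), 10 mg/kg, or indomethacin 2.5 mg/kg. Heparinized blood is drawn under terminal anesthesia, and plasma AST and ALT are measured with a diagnostic kit. n = 8.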

Mus musculus [12] = assay: Antihyperalgesic activity in po dosed carrageenan-induced mechanical hyperalgesia Swiss mouse model assessed as paw withdrawal latency administered 30 mins prior to challenge by electronic pressure-meter test; type: functional, organism-based; summary of the method: as §6
Mus musculus [13] = assay: Antihyperalgesic activity in carrageenan-induced mechanical hyperalgesia Swiss mouse model assessed as paw withdrawal latency at 10 mg/kg, po administered 30 mins prior to challenge measured after 1 to 5 hrs post challenge by electronic pressure-meter test in presence of glibenclamide; type: functional, organism-based; set-up: dose 10 mg/kg; summary of the method: as §2
Mus musculus [14] = assay: Antiinflammatory activity in complete Freund's adjuvant-induced Swiss mouse pain model assessed as inhibition of paw licking at 10 mg/kg, po administered 30 mins prior to challenge; type: functional, organism-based; set-up: dose 10 mg/kg; summary of the method: as §1
Mus musculus [15] = assay: Antinociceptive activity in po dosed Swiss mouse assessed as inhibition of acetic acid-induced writhing administered 30 mins prior to acetic acid challenge; type: functional, organism-based
Summary of the method: (§8)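 Mice dosed ip or po (3–30 mg/kg, 2% DMSO in saline) 30 min before ip acetic acid (0.8% v/v, 10 mL/kg). Indomethacin 5 mg/kg ip given 40 min before. Cumulative writhing score over 20 min. n = 6.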

Mus musculus [16] = assay: Hepatotoxicity in Swiss mouse assessed as change in plasma AST level at 10 mg/kg, po for 7 days measured over 7 days relative to vehicle-treated control; type: toxicity, organism-based; set-up: dose 10 mg/kg, route oral; conditions: in vivo, 168 h; summary of the method: as §7
Mus musculus [17] = assay: Gastrointestinal toxicity in Swiss mouse assessed as increase in stomach MPO activity at 10 mg/kg, po for 7 days measured over 7 days relative to vehicle-treated control; type: organism-based; set-up: dose 10 mg/kg, route oral; conditions: in vivo, 168 h
Summary of the method: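 Mice dosed po daily for 7 days: vehicle (2% DMSO/saline or Tris/HCl pH 8.0), 10 mg/kg, or indomethacin 2.5 mg/kg. Stomach is homogenized in 50 mM phosphate buffer pH 6.0 with 0.5% HTAB. Supernatant is reacted with o-dianisidine/H2O2 and read at 450 nm. Results expressed as neutrophils ×10^4/mg tissue from a neutrophil standard curve. n = 8.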

Mus musculus [18] = assay: Antinociceptive activity against formalin-induced pain in Swiss mouse assessed as inhibition of paw flinching at 10 mg/kg, po administered 30 mins prior to formalin challenge; type: functional, organism-based; set-up: dose 10 mg/kg; summary of the method: as §3
Mus musculus [19] = assay: Antihyperalgesic activity in carrageenan-induced mechanical hyperalgesia Swiss mouse model assessed as paw withdrawal latency at 10 mg/kg, po administered 30 mins prior to challenge measured after 1 to 5 hrs post challenge by electronic pressure-meter test in presence of PKG inhibitor KT5823; type: functional, organism-based; set-up: dose 10 mg/kg; summary of the method: as §2
Mus musculus [20] = assay: Antinociceptive activity in Swiss mouse assessed as inhibition of PBQ-induced writhing at 10 mg/kg, po administered 30 mins prior to PBQ challenge; type: functional, organism-based; set-up: dose 10 mg/kg
Summary of the method: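 Swiss mice dosed po (10 mg/kg) 30 min before ip PBQ (1890 μg/kg in 2% DMSO/saline). Indomethacin 5 mg/kg ip given 40 min before. Cumulative writhing score over 20 min. n = 6.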

Mus musculus [21] = assay: Antihyperalgesic activity in carrageenan-induced mechanical hyperalgesia Swiss mouse model assessed as paw withdrawal latency at 10 mg/kg, po administered 30 mins prior to challenge measured after 1 to 5 hrs post challenge by electronic pressure-meter test; type: functional, organism-based; set-up: dose 10 mg/kg; summary of the method: as §6
Mus musculus [22] = assay: Antinociceptive activity in Swiss mouse assessed as inhibition of acetic acid-induced writhing at 3 to 30 mg/kg, ip administered 30 mins prior to acetic acid challenge; type: functional, organism-based; summary of the method: as §8
Mus musculus [23] = assay: Antihyperalgesic activity in complete Freund's adjuvant-induced Swiss mouse pain model assessed as paw withdrawal latency at 10 mg/kg, po starting 1 hr post challenge for 7 days measured on day 1 post challenge by electronic pressure-meter test; type: functional, organism-based; set-up: dose 10 mg/kg; summary of the method: as §5
Mus musculus [24] = assay: Antihyperalgesic activity in carrageenan-induced mechanical hyperalgesia Swiss mouse model assessed as paw withdrawal latency at 10 mg/kg, po administered 30 mins prior to challenge measured after 1 to 5 hrs post stimulus by electronic pressure-meter test; type: functional, organism-based; set-up: dose 10 mg/kg; summary of the method: as §6
Mus musculus [25] = assay: Antihyperalgesic activity in carrageenan-induced mechanical hyperalgesia Swiss mouse model assessed as paw withdrawal latency at 3 mg/kg, po administered 30 mins prior to challenge measured after 1 to 3 hrs post stimulus by electronic pressure-meter test; type: functional, organism-based; set-up: dose 3 mg/kg; summary of the method: as §6
Mus musculus [26] = assay: Toxicity in Swiss mouse assessed as sedative effect at 10 mg/kg, po after 1.5 to 5.5 hrs by roto-rod test; type: organism-based; set-up: dose 10 mg/kg, route oral; conditions: in vivo
Summary of the method: (§9)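 Rota-rod turning at 22 rpm. Mice are pre-selected 24 h earlier by staying on for two 120 s periods. Dosing is vehicle (20% Tween 80/saline) or 10 mg/kg po, with testing at 1.5, 3.5 and 5.5 h and a 120 s cutoff. n = 6.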

Mus musculus [27] = assay: Antiinflammatory activity in Swiss mouse model assessed as inhibition of carrageenan-induced TNFalpha production in cutaneous plantar tissue at 10 mg/kg, po administered 30 mins prior to challenge measured 3 hrs post challenge by ELISA; type: functional, organism-based; set-up: dose 10 mg/kg
Summary of the method: (§10)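 Swiss mice given 10 mg/kg po 30 min before intraplantar carrageenin (100 μg/paw). At 3 h, plantar skin is removed under terminal anesthesia and homogenized in buffer with protease inhibitors. IL-1β and TNF-α measured by ELISA, as pg/paw. Saline-injected paws serve as controls. n = 5.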

Mus musculus [28] = assay: Toxicity in Swiss mouse assessed as effect on muscle-relaxing effect at 10 mg/kg, po after 1.5 to 5.5 hrs by roto-rod test; type: organism-based; set-up: dose 10 mg/kg, route oral; conditions: in vivo; summary of the method: as §9
Mus musculus [29] = assay: Antiinflammatory activity in Swiss mouse model assessed as inhibition of carrageenan-induced IL-1beta production in cutaneous plantar tissue at 10 mg/kg, po administered 30 mins prior to challenge measured 3 hrs post challenge by ELISA; type: functional, organism-based; set-up: dose 10 mg/kg; summary of the method: as §10

With `C=C1C[C@@]23CC[C@H]4[C@@](C)(CCC[C@@]4(C)C(=O)O)[C@@H]2CC[C@@H]1C3` [KAURENOIC ACID] the inhibition (Mus musculus [1]) was “Active”, the Activity (Mus musculus [2]) was “inactive” and the inhibition (Mus musculus [3]) was “Active”. For the same compound, the Activity (Mus musculus [4]) was “Active”, the Activity (Mus musculus [5]) was “inactive” and the Activity (Mus musculus [6]) was “Active”. The Activity (Mus musculus [7]) was “inactive”, the Activity (Mus musculus [8]) was “Active” and the Activity (Mus musculus [9]) was “inactive”. For the same compound, the Activity (Mus musculus [10]) was “inactive”, the Activity (Mus musculus [11]) was “Non-toxic” and the Activity (Mus musculus [12]) was “Dose-dependent effect”. The Activity (Mus musculus [13]) was “inactive”, the inhibition (Mus musculus [14]) was “Active” and the inhibition (Mus musculus [15]) was “Dose-dependent effect”. The Activity (Mus musculus [16]) was “Non-toxic”, the Activity (Mus musculus [17]) was “Non-toxic” and the inhibition (Mus musculus [18]) was “Active”. For the same compound, the Activity (Mus musculus [19]) was “inactive”, the inhibition (Mus musculus [20]) was “Active” and the Activity (Mus musculus [21]) was “Active”. For the same compound, the inhibition (Mus musculus [22]) was “Active”, the Activity (Mus musculus [23]) was “inactive” and the Activity (Mus musculus [24]) was “Active”. For the same compound, the Activity (Mus musculus [25]) was “Active”, the Activity (Mus musculus [26]) was “Non-toxic” and the inhibition (Mus musculus [27]) was “Active”. The Activity (Mus musculus [28]) was “Non-toxic” and the inhibition (Mus musculus [29]) was “Active”.
